Reference: PMC8009840 (Bioorganic chemistry, 2021)

How the values were obtained:
KOR [1] = conditions: cited from earlier work
MOR = conditions: read-out: MOR Ki; cited from earlier work
KOR [2] = biological target: KOR (Mus musculus, UniProt P33534); assay: Competitive radioligand binding assay, KOR; parameters: species or system mice; conditions: for Selectivity δ/κ: Ki ratio DOR/KOR; for Selectivity μ/κ: Ki ratio MOR/KOR
Method in brief: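 Competition binding on membranes (30 μg protein) from CHO cells expressing mouse KOR or MOR, or human DOR. [3H]diprenorphine labels KOR and DOR, and [3H]naloxone labels MOR. Varied test compound in TME buffer (50 mM Tris, 3 mM MgCl2, 0.2 mM EGTA, pH 7.4), 1.5 h, 30 °C, then filtration. Nonspecific binding: 5 μM U50,488 (KOR), DAMGO (MOR), SNC80 (DOR). IC50 by nonlinear regression, converted to Ki by Cheng-Prusoff; selectivity as Ki ratios.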

rat MOR = rat MOR (Rattus norvegicus, UniProt P33535); assay: [35S]-GTPγS functional assay, MOR-expressed CHO cell membranes; assay type: biochemical; conditions: for EC50: read-out: MOR [35S]-GTPγS binding EC50, mean ± SEM, at least three experiments; for MOR [35S]-GTPγS binding % Emax of DAMGO: relative to full agonist DAMGO (5 μM)
Method in brief: (§1)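 CHO membranes (10 μg protein) incubated 1 h at 30 °C with varied test compound, GDP (15 μM) and 80 pM [35S]GTPγS; nonspecific binding with 10 μM unlabelled GTPγS. Full agonist at 5 μM for the maximal response: U50,488H (KOR), DAMGO (MOR), DPDPE (DOR). Emax is net-stimulated binding as % of that full-agonist stimulation. Mean ± SEM of at least three experiments.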

mouse DOR = mouse DOR (Mus musculus, UniProt P32300); assay: [35S]-GTPγS functional assay, DOR-expressed CHO cell membranes; assay type: biochemical; conditions: for EC50: read-out: DOR [35S]-GTPγS binding EC50, mean ± SEM, at least three experiments; for DOR [35S]-GTPγS binding % Emax of DPDPE: relative to full agonist DPDPE (5 μM)
Method in brief: as §1

human KOR = human KOR (Homo sapiens, UniProt P41145); assay: [35S]-GTPγS functional assay, KOR-expressed CHO cell membranes; assay type: biochemical; conditions: for EC50: read-out: KOR [35S]-GTPγS binding EC50, mean ± SEM, at least three experiments; for KOR [35S]-GTPγS binding % Emax of U50,488H: relative to full agonist U50,488H (5 μM)
Method in brief: as §1

CN(C(=O)/C=C/c1ccoc1)[C@@H]1CC[C@@]2(O)[C@H]3Cc4cccc5c4[C@@]2(CCN3CC2CC2)[C@H]1O5 [CT-18]
μ/κ Ki ratio (KOR [1]): 355 | Ki (KOR [1]; read-out: KOR Ki): 1.5 nM | Ki (MOR): 533 nM

Cl.O=C(N[C@@H]1CC[C@@]2(O)[C@H]3Cc4cccc5c4[C@@]2(CCN3CC2CC2)[C@H]1O5)c1ccnc(Cl)c1 [Compound 6a, 17-Cyclopropylmethyl-4,5α-epoxy-14β-hydroxy-6β-{[4′-(2′-chloropyridyl)]carboxamido}morphinan hydrochloride]
Selectivity δ/κ (KOR [2]): 203 | Selectivity μ/κ (KOR [2]): 1.8

O=C(N[C@@H]1CC[C@@]2(O)[C@H]3Cc4cccc5c4[C@@]2(CCN3CC2CC2)[C@H]1O5)c1ccnc(Br)c1 [Compound 6b, 17-Cyclopropylmethyl-4,5α-epoxy-14β-hydroxy-6β-{[4′-(2′-bromopyridyl)]carboxamido}morphinan]
Selectivity δ/κ (KOR [2]): 280 | Selectivity μ/κ (KOR [2]): 3.3 | EC50 (rat MOR): 291 ± 42 nM | MOR [35S]-GTPγS binding % Emax of DAMGO (rat MOR): 33.62 ± 3.92% | EC50 (mouse DOR): 2680 ± 689 nM | DOR [35S]-GTPγS binding % Emax of DPDPE (mouse DOR): 145.10 ± 12.31% | EC50 (human KOR): 81.9 ± 9.09 nM | KOR [35S]-GTPγS binding % Emax of U50,488H (human KOR): 99.27 ± 2.79%

N#Cc1cc(C(=O)N[C@@H]2CC[C@@]3(O)[C@H]4Cc5cccc6c5[C@@]3(CCN4CC3CC3)[C@H]2O6)ccn1 [Compound 6c, 17-Cyclopropylmethyl-4,5α-epoxy-14β-hydroxy-6β-{[4′-(2′-cyanopyridyl)]carboxamido}morphinan]
Selectivity δ/κ (KOR [2]): 551 | Selectivity μ/κ (KOR [2]): 9.5 | EC50 (rat MOR): 338 ± 31.1 nM | MOR [35S]-GTPγS binding % Emax of DAMGO (rat MOR): 26.48 ± 3.73% | EC50 (mouse DOR): 1850 ± 152 nM | DOR [35S]-GTPγS binding % Emax of DPDPE (mouse DOR): 113.90 ± 3.10% | EC50 (human KOR): 92 ± 8.47 nM | KOR [35S]-GTPγS binding % Emax of U50,488H (human KOR): 100.20 ± 2.37%

Cc1cc(C(=O)N[C@@H]2CC[C@@]3(O)[C@H]4Cc5cccc6c5[C@@]3(CCN4CC3CC3)[C@H]2O6)ccn1 [Compound 6d, 17-Cyclopropylmethyl-4,5α-epoxy-14β-hydroxy-6β-{[4′-(2′-methylpyridyl)]carboxamido}morphinan]
Selectivity δ/κ (KOR [2]): 38.0 | Selectivity μ/κ (KOR [2]): 0.41

COc1cc(C(=O)N[C@@H]2CC[C@@]3(O)[C@H]4Cc5cccc6c5[C@@]3(CCN4CC3CC3)[C@H]2O6)ccn1 [Compound 6e, 17-Cyclopropylmethyl-4,5α-epoxy-14β-hydroxy-6β-{[4′-(2′-methoxypyridyl)]carboxamido}morphinan]
Selectivity δ/κ (KOR [2]): 67.9 | Selectivity μ/κ (KOR [2]): 0.53
